OX1R antag-1 – human HCRTR1 antagonism | CHO/OX1R cells, Fluo-8 calcium fluorescence, orexin A | hit rate 0.43% among 330,000 | AID 434989 | inhibition, % at 5 µM | O43613;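 active = inhibition above its plate's threshold, mean inhibition of all tested compounds on the plate plus 3 SD, cut at about 37% in these data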
Target sequence (O43613 whole entry, looked up): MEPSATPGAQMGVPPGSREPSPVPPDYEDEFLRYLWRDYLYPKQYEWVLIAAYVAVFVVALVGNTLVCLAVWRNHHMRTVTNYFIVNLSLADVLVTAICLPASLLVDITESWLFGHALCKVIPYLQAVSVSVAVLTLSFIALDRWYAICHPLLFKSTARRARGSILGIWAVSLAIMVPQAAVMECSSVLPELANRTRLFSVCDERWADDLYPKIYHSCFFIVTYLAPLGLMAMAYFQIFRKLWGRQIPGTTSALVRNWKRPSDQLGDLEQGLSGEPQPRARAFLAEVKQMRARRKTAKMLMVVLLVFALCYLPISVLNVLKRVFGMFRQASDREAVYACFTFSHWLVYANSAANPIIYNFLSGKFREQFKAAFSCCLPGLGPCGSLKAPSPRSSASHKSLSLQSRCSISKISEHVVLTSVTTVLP
CHO-K1 Ca PAM – M1 PAM counterscreen hit in parental CHO-K1 cells; activation, % at 3 µM; ATP EC20, Fluo-8 calcium fluorescence; 0% at ATP EC20, 100% at ATP max; hit rate 0.02% among 360,000;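 active = activation above the run cutoff, the mean activation of all test compounds plus 3 SD, cut at about 40% in these data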;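 note: peak over basal fluorescence ratio in a 140 s read after ATP addition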
OX1R antag-2 – OX1R (human) antagonism | hit rate 1.8% among 330,000 | OX1R-expressing cells, FRET antagonist read-out | inhibition, % at 6.6 µM; in the data active = inhibition mostly above about 38%, no sharp cut-off; inactive = mostly below about 40%
M1 ag parental – nonselective activator or artifact in parental CHO-K1 cells; AID 602248; hit rate 0.48% among 360,000; Fluo-8 calcium fluorescence; scaled to maximal ATP response, vehicle zero; activation, % at 3 µM; in the data active = activation above about 15%;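 note: untransfected CHO-K1 host cells lacking M1 receptor as counterscreen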
CHO parental Ca – signal in parental CHO cells, OX1R antagonist counter-screen; parental CHO-K1, ATP-induced calcium, Fluo-8 fluorescence; hit rate 0.63% among 330,000; inhibition, % at 5.6 µM; AID 463079;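 active = inhibition above that plate's mean sample inhibition plus 3 SD, cut at about 26% in these data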
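material = parental CHO cells | also added = ATP as calcium-mobilizing challenge | dosing = single point at 5.6 µM | detection = intracellular calcium via Fluo-8 no-wash fluorescent dye | read-out = % inhibition | benchmarks = low control ATP plus DMSO, high control DMSO only | repeats = one well per compound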
CHO-K1 Ca antag – M1 antagonist counterscreen hit in parental CHO-K1 cells | ATP-induced calcium, Fluo-8 fluorescence | inhibition, % at 3 µM | hit rate 0.6% among 360,000;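 active = inhibition above a per-plate cutoff, the plate's mean sample inhibition plus 3 SD, cut at about 24% in these data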
OX1R Fluo8 conf – confirmation of human orexin 1 receptor antagonists; shares compounds with OX1R antag-1; CHO/OX1R cells, orexin A calcium Fluo-8 fluorescence; inhibition, % at 5 µM; hit rate 38% among 1,100; in the data active = inhibition above about 29%
CHO Ca counter – counter-screen: parental CHO calcium response change, triplicate; parental CHO-K1, ATP-induced calcium, Fluo-8 fluorescence; hit rate 9.3% among 1,100; shares compounds with OX1R antag-1; inhibition, % at 5.6 µM;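 active = inhibition above a per-plate limit, the mean inhibition of that plate's test compounds plus 3 SD, cut at about 25% in these data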
OX1R HTRF conf – confirmation of human orexin 1 receptor antagonists, HTRF format; inhibition, % at 6.6 µM; hit rate 49% among 1,800; shares compounds with OX1R antag-2; OX1R-expressing cells, HTRF antagonist assay; in the data active = inhibition above about 55%;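 note: CHO cells expressing OX1R stimulated with orexin A at about EC80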
CHO-K1 HTRF – counter-screen: parental CHO-K1 HTRF response | shares compounds with OX1R antag-2 | parental CHO-K1 cells, HTRF counterscreen | inhibition, % at 6.6 µM | hit rate 48% among 1,800; in the data active = inhibition above about 17%
Numbers stand for hits; . = inactive; / = not tested or not shown. The list is not random: actives were taken first. Their share in the collection is about 2.9%.

SMILES	OX1R antag-1	CHO-K1 Ca PAM	OX1R antag-2	M1 ag parental	CHO parental Ca	CHO-K1 Ca antag	OX1R Fluo8 conf	CHO Ca counter	OX1R HTRF conf	CHO-K1 HTRF
CCc1sc(C(=O)Nc2ccc3nc(C)sc3c2)cc1C	64.9	.	81.4	.	.	.	52.8	.	89.9	.
CCOc1cc(/C=C2\C(=O)NN(c3ccccc3)C2=O)cc([N+](=O)[O-])c1O	.	.	.	.	.	.	/	/	/	/
Cc1c(Cl)cccc1NC(=O)N1CCCN(c2nc(-c3ccccc3)ns2)CC1	.	.	79.8	.	.	.	.	.	.	.
CCN(CC)c1ccc(/C=N/NC(=O)c2ccco2)c(O)c1	36.1	.	68.2	.	.	.	72.8	.	87.9	.
Cn1c2ccccc2c2cc(/C=N/NC(=O)c3ccccc3F)ccc21	.	.	102.4	.	.	.	.	.	94.4	.
CCCCOc1ccc(CN2CCSCC2)cc1	/	.	/	.	/	.	/	/	/	/
O=C(NC(Cc1c[nH]c2ccccc12)C(=O)N/N=C/c1ccc(Cl)cc1)c1cccs1 (stereo not drawn)	48.5	.	98.3	.	.	.	64.0	.	80.7	.
COc1ccc(C(=O)c2ccc(N(C)C)cc2)c(OC)c1	.	.	.	.	.	.	/	/	/	/
COc1ccc(OCC(=O)Nc2cccc3cccnc23)cc1	.	.	87.0	.	.	.	.	.	.	.
CCN(CC)c1ccc(/C=C(\C#N)c2ccccn2)cc1	.	.	80.0	.	.	26.2	.	.	89.5	.
Cc1ccccc1NC(=O)C1CCCN(S(=O)(=O)c2cccc3cccnc23)C1 (stereo not drawn)	.	.	.	.	.	.	/	/	/	/
Cc1ccc(NC(=O)Nc2nnc(-c3ccncc3)s2)cc1C	.	.	40.7	.	.	.	.	.	.	.
Cc1cc(C)n2nc(SCC(=O)NC3CCCC(C)C3C)nc2n1 (stereo not drawn)	.	.	.	.	.	.	/	/	/	/
CCN1C(=O)/C(=C2\C=Cc3ccccc3N2CC)SC1=S	.	.	.	.	.	.	/	/	/	/
COC(=O)C1CCN(C(=O)/C=C/c2ccc3c(c2)OCO3)CC1	.	.	.	.	.	.	/	/	/	/
Cc1nn(CC(=O)NC2CCCCC2)c(C)c1[N+](=O)[O-]	/	.	/	.	/	.	/	/	/	/
CCOC(=O)c1cnc(SCc2nc(N)nc(Nc3ccccc3)n2)nc1N	.	.	73.1	.	.	.	34.7	.	.	.
CCCN(CCC)C(=O)c1ccc2c(c1)S(=O)(=O)c1ccccc1C2=O	.	.	.	.	.	.	/	/	/	/
CCN(Cc1ccccc1)c1ccc(/C=C(\C#N)c2ccccn2)cc1	.	.	.	.	.	.	/	/	/	/
Cc1c(C(=O)Nc2ccc(N3CCOCC3)cc2)oc2ccccc12	73.2	.	99.7	.	.	.	73.4	.	90.1	.
COc1cccc(NC(=O)c2ccc(C(=O)c3ccccc3)o2)c1	53.1	.	99.9	.	.	.	33.2	.	78.3	.
OCCn1c(SCCOc2ccccc2F)nc2ccccc21	52.3	.	104.7	.	.	.	.	.	.	.
COc1ccc(N(CC(=O)NCCc2ccc(C)cc2)S(=O)(=O)c2c(C)noc2C)cc1	.	.	54.6	.	.	.	34.4	.	84.0	.
Cc1ccc2c(Cl)c(C(=O)NC3CC3)sc2c1	/	.	/	.	/	.	/	/	/	/
Cc1ccc(-c2nc(CS(=O)CC(=O)NCCCc3ccccc3)c(C)o2)cc1 (stereo not drawn)	.	.	.	.	.	.	/	/	/	/
SMILES	OX1R antag-1	CHO-K1 Ca PAM	OX1R antag-2	M1 ag parental	CHO parental Ca	CHO-K1 Ca antag	OX1R Fluo8 conf	CHO Ca counter	OX1R HTRF conf	CHO-K1 HTRF
COc1ccc(C(C)(O)c2nc(-c3ccccc3C)cs2)cc1 (stereo not drawn)	/	.	/	.	/	.	/	/	/	/
COc1ccc(N(CC(=O)NCCc2cccc(C)c2)S(=O)(=O)c2c(C)noc2C)cc1	81.3	.	102.6	.	.	.	68.1	.	91.3	.
COc1ccccc1OCC(=O)Nc1ccccc1C(=O)NCc1cccnc1	.	.	.	.	.	.	/	/	/	/
COCCCNC(=O)CCC(=O)NNc1nc2ccccc2c2nc(-c3ccccc3)nn12	.	.	95.3	.	.	.	28.9	.	81.5	.
O=C1C(=O)N(c2ccccn2)C(c2cccc([N+](=O)[O-])c2)/C1=C(/O)c1ccc(Br)cc1 (stereo not drawn)	.	.	.	.	.	.	/	/	/	/
CCOC(=O)c1ccc2[nH]c3c(c2c1)CCCC3	.	.	77.7	.	.	.	.	.	.	.
O=C(COC(=O)c1cc(-c2ccc(Cl)s2)nc2ccccc12)NCc1ccco1	.	.	56.1	.	.	.	.	.	74.2	.
CN(CC(=O)Nc1ccccc1Cl)C(=O)C1CSC2(C)CCC(=O)N12 (stereo not drawn)	.	.	.	.	.	.	/	/	/	/
O=C(NN=Cc1ccc(O)cc1)C(=O)NN=Cc1ccc(O)cc1	/	.	/	.	/	.	/	/	/	/
CCc1ccc(NC(=O)c2ccc(F)c(S(=O)(=O)NCC3COc4ccccc4O3)c2)cc1 (stereo not drawn)	.	.	55.7	.	.	.	.	30.0	.	.
COC(=O)c1ccccc1NC(=O)CC(=O)Nc1ccccc1C(=O)OC	.	.	78.5	.	.	.	56.0	.	84.3	.
CC1CCC(CN2C(Nc3ccccc3)=NC[C@@H]2Cc2ccccc2)CC1 (stereo partly drawn)	.	.	.	.	.	.	/	/	/	/
COc1ccc(S(=O)(=O)N2CCOC23CCN(S(=O)(=O)c2cc(F)ccc2F)CC3)cc1	.	.	.	.	.	.	/	/	/	/
O=C(CCCn1c(SCC(=O)NC2CCCCC2)nc2ccccc2c1=O)NCC1CCCO1 (stereo not drawn)	.	.	.	.	.	.	/	/	/	/
CCn1c(N)c(C(=O)Nc2ccccc2C(=O)OC)sc1=S	.	.	83.1	.	.	.	41.9	.	86.5	.
CC(=O)Nc1ccc(N/C(N)=N/c2nc(C)cc(C)n2)cc1	.	.	.	.	.	.	/	/	/	/
COc1cc(/C=N/NC(=O)c2cc(-c3cccc(Br)c3)nc3ccccc23)cc(OC)c1O	.	.	66.6	.	.	.	28.8	.	78.4	.
O=C(Nc1ccc2nn(-c3ccccc3)nc2c1)c1cccs1	.	.	83.4	.	.	.	.	.	55.4	.
O=C(Cc1ccc([N+](=O)[O-])cc1)NCc1ccc2c(c1)OCO2	.	.	.	.	.	.	/	/	/	/
CCN(C(=O)CSc1nc2ccccc2[nH]1)C1CCS(=O)(=O)C1 (stereo not drawn)	.	.	.	.	.	.	/	/	/	/

Source: PubChem (The Scripps Research Institute Molecular Screening Center)
